# Source: ChEMBL document CHEMBL1145015, “Structure-activity relationships of 1,2,4-benzotriazine 1,4-dioxides as hypoxia-selective analogues of tirapazamine” (J Med Chem, 2003)
# Columns and labels:
# [1] = Intraexperimental ratio of hypoxic TPZ C10 to hypoxic BTO C10 in mouse SCCVII tumor cells.; assay type: functional, SCC-7
# Method in brief: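 Computed within each experiment from the clonogenic SCCVII assay (1 h drug exposure, hypoxia <200 ppm O2 by gas evacuation/flushing, colony counting after 10–14 days). RHT = C10 of TPZ under hypoxia divided by C10 of the analogue under hypoxia.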
# [2] = Concentration required to reduce plating efficiency to 10 percent of controls, under hypoxic conditions in mouse SCCVII tumor cells.; assay type: functional, SCC-7
# Method in brief: (§1)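 SCCVII cells plated in glass dishes (2×10^5 to 1×10^6 per dish) 1–2 days ahead. Drug freshly dissolved, given in complete medium for 1 h at 37 °C with shaking. Hypoxia (<200 ppm O2) by repeated evacuation/flushing with 95% N2 + 5% CO2; aerobic controls flushed with 95% air + 5% CO2. Cells washed, trypsinized, replated. Crystal violet stain after 10–14 days, >50-cell colonies scored. C10 is the concentration giving 10% of control plating efficiency.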
# [3] = Concentration required to reduce plating efficiency to 10 percent of controls, under aerobic conditions in mouse SCCVII tumor cells.; assay type: functional, SCC-7; method in brief: as §1
# [4] = Intraexperimental difference between the hypoxic and aerobic cytotoxicity; assay type: functional
# Method in brief: (§2)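 Clonogenic SCCVII survival after 1 h drug exposure at 37 °C, either hypoxic (<200 ppm O2, 95% N2/5% CO2) or aerobic (95% air/5% CO2). Colonies of >50 cells counted after 10–14 days. HCR = aerobic C10 / hypoxic C10, with both values from the same experiment.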
# [5] = tested on: SCC-7; assay: Inhibitory concentration against murine SCCVII cell line under hypoxic condition; assay type: functional, cell-based; settings: Mus musculus
# Method in brief: (§3)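 SRB proliferation assay in 96-well plates. SCCVII (200 cells) or HT-29 (1000 cells) seeded in αMEM + 10% FCS with glucose (17 mM final) and 100 μM 2'-deoxycytidine, then attached for 3 h. Cells exposed for 4 h at 37 °C to 2-fold serial dilutions in triplicate, either oxic (20% O2, 5% CO2) or in an anaerobic chamber (<0.001% O2). After washing, cells grew for 5 (oxic) or 6 (anoxic) days before SRB staining. IC50 values are the mean of three independent experiments.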
# [6] = tested on: HT-29; assay: Interexperimental ratio of hypoxic TPZ C10 to hypoxic BTO C10 using human adenocarcinoma HT-29 cell line; assay type: functional
# [7] = tested on: SCC-7; assay: Interexperimental ratio of hypoxic TPZ C10 to hypoxic BTO C10 using murine SCCVII cell line; assay type: functional, Mus musculus
# [8] = tested on: HT-29; assay: Inhibitory concentration against human adenocarcinoma HT-29 cell line under aerobic condition; assay type: functional, cell-based; method in brief: as §3
# [9] = Interexperimental difference between the hypoxic and aerobic cytotoxicity using murine SCCVII cell line; assay type: functional, SCC-7
# [10] = tested on: HT-29; assay: Inhibitory concentration against human adenocarcinoma HT-29 cell line under hypoxic condition; assay type: functional, cell-based; method in brief: as §3
# [11] = Intraexperimental difference between the hypoxic and aerobic cytotoxicity in mouse SCCVII tumor cells; assay type: functional, SCC-7; method in brief: as §2
# [12] = Partition coefficient (logP); assay type: physicochemical; settings: octanol/water
# Method in brief: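 Octanol/water partition at pH 7.4, measured by low-volume shake flask. Drug in both the octanol and buffer phases quantified by HPLC.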
# [13] = tested on: SCC-7; assay: Inhibitory concentration against murine SCCVII cell line under aerobic condition; assay type: functional, cell-based; settings: Mus musculus; method in brief: as §3
# [14] = Interexperimental difference between the hypoxic and aerobic cytotoxicity using human adenocarcinoma HT-29 cell line; assay type: functional
IC50 [5],IC50 [8],IC50 [10],logP [12],IC50 [13],SMILES,RHT [1],C10 [2],C10 [3],HCR [4],RHT [6],RHT [7],HCR [9],HCR [11],HCR [14]
–,–,–,–,–,CCCCS(=O)(=O)c1ccc2c(c1)[n+]([O-])nc(N)[n+]2[O-],1.3,7.76 µM,>89.6 µM,>11.5,–,–,–,–,–
–,–,–,–,–,CCN(CC)c1ccc2c(c1)[n+]([O-])c(N)n[n+]2[O-],<0.2,>50.8 µM,>1269 µM,–,–,–,–,–,–
–,–,–,–,–,COc1ccc2c(c1)[n+]([O-])c(N)n[n+]2[O-],0.08,127 µM,–,–,–,–,–,–,–
–,–,–,–,–,COc1ccc2c(c1)[n+]([O-])nc(N)[n+]2[O-],0.53,19.3 µM,1934 µM,100,–,–,–,–,–
–,–,–,–,–,CS(=O)(=O)c1ccc2c(c1)[n+]([O-])c(N)n[n+]2[O-],0.39,26.1 µM,<274 µM,<10.5,–,–,–,–,–
–,–,–,–,–,CCN(CC)c1ccc2c(c1)[n+]([O-])nc(N)[n+]2[O-],<0.14,>72.5 µM,> 725 µM,–,–,–,–,–,–
12.2 µM,4.2 µM,23.3 µM,–,2.1 µM,CN(C)c1cccc2c1[n+]([O-])c(N)n[n+]2[O-],0.39,25.8 µM,30.5 µM,–,0.2,0.2,0.18,1.2,0.18
9.7 µM,69.8 µM,15.1 µM,-1.38,15.5 µM,CS(=O)(=O)c1cccc2c1[n+]([O-])nc(N)[n+]2[O-],0.2,50.8 µM,338 µM,–,0.4,0.2,1.6,6.7,4.5
13.5 µM,624 µM,28.8 µM,–,288 µM,COc1cccc2c1[n+]([O-])nc(N)[n+]2[O-],0.4,25.4 µM,>135 µM,–,0.2,0.2,25.7,>5.3,21.9
–,–,–,–,–,CCCCS(=O)(=O)c1ccc2c(c1)[n+]([O-])c(N)n[n+]2[O-],0.63,16.2 µM,<102 µM,<6.3,–,–,–,–,–
–,–,–,0.82,–,CCN(CC)c1cccc2c1[n+]([O-])nc(N)[n+]2[O-],0.089,114 µM,1904 µM,16.7,–,–,–,–,–
1.2 µM,8.7 µM,2.1 µM,–,23.7 µM,Nc1n[n+]([O-])c2c(F)cccc2[n+]1[O-],1,10.2 µM,132 µM,–,2.5,1.9,13.9,13,4.1
–,–,–,0.24,–,Cc1cccc2c1[n+]([O-])nc(N)[n+]2[O-],0.41,24.7 µM,2538 µM,102.9,–,–,–,–,–
0.61 µM,19.8 µM,0.73 µM,0.46,12.2 µM,Nc1n[n+]([O-])c2cc(Cl)ccc2[n+]1[O-],1.1,9.48 µM,271 µM,–,7.2,3.9,20.4,28.6,–
–,–,–,–,–,CCCCS(=O)(=O)c1cccc2c1[n+]([O-])nc(N)[n+]2[O-],1.2,8.31 µM,175 µM,21.1,–,–,–,–,–
–,–,–,–,–,Nc1n[n+]([O-])c2cccc(F)c2[n+]1[O-],1,10.2 µM,<76.1 µM,<7.5,–,–,–,–,–
–,–,–,–,–,COc1cccc2c1[n+]([O-])c(N)n[n+]2[O-],0.18,58 µM,47.9 µM,0.83,–,–,–,–,–
–,–,–,-1.15,–,CS(=O)(=O)c1ccc2c(c1)[n+]([O-])nc(N)[n+]2[O-],0.32,31.7 µM,251 µM,7.9,–,–,–,–,–
–,–,–,–,–,CCN(CC)c1cccc2c1[n+]([O-])c(N)n[n+]2[O-],0.15,67.7 µM,58.7 µM,0.87,–,–,–,–,–
–,–,–,–,–,CN(C)c1ccc2c(c1)[n+]([O-])nc(N)[n+]2[O-],0.043,237 µM,3159 µM,13.3,–,–,–,–,–
–,–,–,–,–,Cc1cccc2c1[n+]([O-])c(N)n[n+]2[O-],0.27,38.1 µM,< 381 µM,<10,–,–,–,–,–
–,–,–,–,–,Nc1n[n+]([O-])c2ccc(F)cc2[n+]1[O-],1,10.2 µM,114 µM,11.2,–,–,–,–,–
–,–,–,0.13,–,Cc1ccc2c(c1)[n+]([O-])nc(N)[n+]2[O-],0.63,16.2 µM,2031 µM,125,–,–,–,–,–
–,–,–,–,–,Nc1n[n+]([O-])c2ccc(C(F)(F)F)cc2[n+]1[O-],1.2,8.23 µM,110 µM,13.3,–,–,–,–,–
5.6 µM,469 µM,–,0.21,217 µM,Cc1ccc2c(c1)[n+]([O-])c(N)n[n+]2[O-],0.58,17.4 µM,2901 µM,–,0.4,0.4,42.6,166.7,–
–,–,–,–,–,CN(C)c1cccc2c1[n+]([O-])nc(N)[n+]2[O-],0.065,157 µM,2769 µM,17.6,–,–,–,–,–
0.7 µM,14.1 µM,0.79 µM,–,2.8 µM,Nc1n[n+]([O-])c2cc([N+](=O)[O-])ccc2[n+]1[O-],1.9,5.37 µM,36.3 µM,–,6.7,3.4,4.1,6.8,14.8
–,–,–,–,–,CN(C)c1ccc2c(c1)[n+]([O-])c(N)n[n+]2[O-],<0.023,>440 µM,440 µM,<1,–,–,–,–,–

SMILES,IC50 [5],IC50 [8],IC50 [10],logP [12],IC50 [13],RHT [1],C10 [2],C10 [3],HCR [4],RHT [6],RHT [7],HCR [9],HCR [11],HCR [14]
Nc1n[n+]([O-])c2c(Cl)cccc2[n+]1[O-],0.45 µM,7.7 µM,0.55 µM,0.17,8.2 µM,3.9,2.58 µM,102 µM,–,9.6,5.2,15.9,39.4,–
Nc1n[n+]([O-])c2cccc(Cl)c2[n+]1[O-],–,–,–,0.07,–,1.4,7.46 µM,10.2 µM,1.4,–,–,–,–,–
Nc1n[n+]([O-])c2ccccc2[n+]1[O-] [TIRAPAZAMINE],2.4 µM,196 µM,5.3 µM,-0.34,71.7 µM,1,10.2 µM,2644 µM,–,1,1,32.9,258,37
Nc1n[n+]([O-])c2ccc(Cl)cc2[n+]1[O-],0.98 µM,41.2 µM,1.3 µM,–,21.1 µM,1.6,6.47 µM,140 µM,–,4.1,2.4,22.5,21.6,33
Nc1n[n+]([O-])c2c(C(F)(F)F)cccc2[n+]1[O-],–,–,–,0.53,–,1.8,5.56 µM,626 µM,112.5,–,–,–,–,–
Nc1n[n+]([O-])c2cc(F)ccc2[n+]1[O-],1.1 µM,47.8 µM,1.87 µM,–,17.6 µM,1.9,5.41 µM,381 µM,–,2.8,2.2,19.3,70.3,21.7
